Measurements published in ChEMBL document CHEMBL3861950, “Design, synthesis and evaluation of novel 19F magnetic resonance sensitive protein tyrosine phosphatase inhibitors” (Medchemcomm, 2016).

What was measured:
[1] = Inhibition of recombinant Mycobacterium tuberculosis PTPB using pNPP as substrate by spectrophotometric method
How it was run: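 Recombinant enzyme made in-house. Substrate pNPP in 50 mM 3,3-dimethylglutarate buffer, pH 7.0, with 1 mM EDTA and 150 mM NaCl, at 25 °C, screened in 96-well format. p-Nitrophenol product read at 405 nm. Non-enzymatic pNPP hydrolysis was corrected using a control without enzyme.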

[2] = target: Tyrosine-protein phosphatase non-receptor type 13 (Homo sapiens, UniProt Q12923); assay: Inhibition of recombinant FAP1 (unknown origin) using pNPP as substrate by spectrophotometric method
How it was run: (§1)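 Recombinant PTP prepared in-house, assayed with pNPP substrate in 50 mM 3,3-dimethylglutarate buffer pH 7.0 containing 1 mM EDTA and 150 mM NaCl at 25 °C, in 96-well format. p-Nitrophenol product was quantified by absorbance at 405 nm. Non-enzymatic pNPP hydrolysis was corrected using a no-enzyme control.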

[3] = target: T1, Tyrosine-protein phosphatase non-receptor type 1 (Homo sapiens, UniProt P18031); assay: Inhibition of recombinant PTP1B (unknown origin) using pNPP as substrate by spectrophotometric method; how it was run: as §1
T1 sequence (P18031 whole entry): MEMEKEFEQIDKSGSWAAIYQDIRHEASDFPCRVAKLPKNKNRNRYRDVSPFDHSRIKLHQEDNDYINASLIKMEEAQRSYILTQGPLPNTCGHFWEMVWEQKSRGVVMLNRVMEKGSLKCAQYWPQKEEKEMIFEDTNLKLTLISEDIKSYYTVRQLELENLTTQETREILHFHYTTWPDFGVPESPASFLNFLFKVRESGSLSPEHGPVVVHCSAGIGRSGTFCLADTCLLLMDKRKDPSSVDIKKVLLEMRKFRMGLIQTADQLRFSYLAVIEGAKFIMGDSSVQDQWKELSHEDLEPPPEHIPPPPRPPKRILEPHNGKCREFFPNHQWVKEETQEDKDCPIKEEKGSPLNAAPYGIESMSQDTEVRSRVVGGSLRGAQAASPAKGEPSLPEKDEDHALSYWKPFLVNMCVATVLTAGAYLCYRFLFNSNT

[4] = target: T2, Receptor-type tyrosine-protein phosphatase C (Homo sapiens, UniProt P08575); assay: Inhibition of recombinant CD45 (unknown origin) using pNPP as substrate by spectrophotometric method; how it was run: as §1
T2 sequence (P08575 whole entry): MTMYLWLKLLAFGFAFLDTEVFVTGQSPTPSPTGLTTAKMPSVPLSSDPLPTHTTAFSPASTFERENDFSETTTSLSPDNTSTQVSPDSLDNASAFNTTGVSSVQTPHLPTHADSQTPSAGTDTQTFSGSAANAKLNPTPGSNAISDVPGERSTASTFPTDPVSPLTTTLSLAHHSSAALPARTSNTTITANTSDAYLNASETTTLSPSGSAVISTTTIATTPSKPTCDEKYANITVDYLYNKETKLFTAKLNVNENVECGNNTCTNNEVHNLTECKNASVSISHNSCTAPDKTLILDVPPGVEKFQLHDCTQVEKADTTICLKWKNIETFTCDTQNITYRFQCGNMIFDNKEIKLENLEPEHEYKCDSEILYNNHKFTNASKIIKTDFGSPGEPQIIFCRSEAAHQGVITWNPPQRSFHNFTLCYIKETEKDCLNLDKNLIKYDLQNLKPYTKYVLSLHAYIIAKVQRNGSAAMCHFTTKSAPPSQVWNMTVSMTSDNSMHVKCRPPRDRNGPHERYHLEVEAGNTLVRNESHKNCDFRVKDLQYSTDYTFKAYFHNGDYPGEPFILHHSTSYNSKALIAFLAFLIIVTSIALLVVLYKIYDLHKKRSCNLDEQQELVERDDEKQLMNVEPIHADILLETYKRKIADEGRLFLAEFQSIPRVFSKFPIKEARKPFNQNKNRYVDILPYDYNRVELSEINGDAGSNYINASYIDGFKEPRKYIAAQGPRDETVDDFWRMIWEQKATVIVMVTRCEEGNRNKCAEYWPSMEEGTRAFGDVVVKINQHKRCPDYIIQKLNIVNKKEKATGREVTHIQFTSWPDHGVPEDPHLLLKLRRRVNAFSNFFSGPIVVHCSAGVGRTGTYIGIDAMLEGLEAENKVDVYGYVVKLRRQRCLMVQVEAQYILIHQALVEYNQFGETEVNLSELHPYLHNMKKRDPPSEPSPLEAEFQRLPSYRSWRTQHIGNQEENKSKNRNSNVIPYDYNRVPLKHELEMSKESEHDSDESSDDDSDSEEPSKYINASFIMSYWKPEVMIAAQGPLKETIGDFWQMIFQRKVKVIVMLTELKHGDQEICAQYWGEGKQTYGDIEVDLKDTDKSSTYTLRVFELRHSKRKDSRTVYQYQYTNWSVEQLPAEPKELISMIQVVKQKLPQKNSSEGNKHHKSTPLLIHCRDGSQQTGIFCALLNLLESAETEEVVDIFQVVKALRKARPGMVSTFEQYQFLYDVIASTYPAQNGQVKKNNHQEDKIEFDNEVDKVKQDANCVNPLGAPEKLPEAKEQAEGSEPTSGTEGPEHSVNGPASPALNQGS

[5] = target: T3, Tyrosine-protein phosphatase non-receptor type 22 (Homo sapiens, UniProt Q9Y2R2); assay: Inhibition of recombinant LYP (unknown origin) using pNPP as substrate by spectrophotometric method; how it was run: as §1
T3 sequence (Q9Y2R2 whole entry): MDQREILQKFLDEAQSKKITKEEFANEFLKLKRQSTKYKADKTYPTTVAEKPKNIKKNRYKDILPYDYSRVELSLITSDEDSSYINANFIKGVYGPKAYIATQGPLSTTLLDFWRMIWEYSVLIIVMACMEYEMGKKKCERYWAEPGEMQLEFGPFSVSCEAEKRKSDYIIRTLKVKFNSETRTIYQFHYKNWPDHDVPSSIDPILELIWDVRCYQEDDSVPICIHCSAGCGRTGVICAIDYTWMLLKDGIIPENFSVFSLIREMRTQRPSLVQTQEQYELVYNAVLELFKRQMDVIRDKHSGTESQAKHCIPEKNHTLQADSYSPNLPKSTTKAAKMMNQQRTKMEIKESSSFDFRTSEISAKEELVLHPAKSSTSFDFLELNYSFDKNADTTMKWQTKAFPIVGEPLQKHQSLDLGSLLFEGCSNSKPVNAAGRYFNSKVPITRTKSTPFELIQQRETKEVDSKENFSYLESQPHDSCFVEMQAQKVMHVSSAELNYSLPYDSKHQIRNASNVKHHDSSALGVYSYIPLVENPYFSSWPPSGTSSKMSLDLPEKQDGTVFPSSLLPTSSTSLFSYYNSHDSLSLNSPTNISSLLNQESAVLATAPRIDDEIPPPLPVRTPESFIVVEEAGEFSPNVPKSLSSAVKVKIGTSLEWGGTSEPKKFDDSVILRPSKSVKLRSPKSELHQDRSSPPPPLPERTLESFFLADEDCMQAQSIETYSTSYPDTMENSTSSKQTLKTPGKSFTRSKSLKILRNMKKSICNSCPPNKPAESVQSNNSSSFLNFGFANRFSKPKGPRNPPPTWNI

[6] = target: T4, Tyrosine-protein phosphatase non-receptor type 11 (Homo sapiens, UniProt Q06124); assay: Inhibition of recombinant SHP2 (unknown origin) using pNPP as substrate by spectrophotometric method; how it was run: as §1
T4 sequence (Q06124 whole entry): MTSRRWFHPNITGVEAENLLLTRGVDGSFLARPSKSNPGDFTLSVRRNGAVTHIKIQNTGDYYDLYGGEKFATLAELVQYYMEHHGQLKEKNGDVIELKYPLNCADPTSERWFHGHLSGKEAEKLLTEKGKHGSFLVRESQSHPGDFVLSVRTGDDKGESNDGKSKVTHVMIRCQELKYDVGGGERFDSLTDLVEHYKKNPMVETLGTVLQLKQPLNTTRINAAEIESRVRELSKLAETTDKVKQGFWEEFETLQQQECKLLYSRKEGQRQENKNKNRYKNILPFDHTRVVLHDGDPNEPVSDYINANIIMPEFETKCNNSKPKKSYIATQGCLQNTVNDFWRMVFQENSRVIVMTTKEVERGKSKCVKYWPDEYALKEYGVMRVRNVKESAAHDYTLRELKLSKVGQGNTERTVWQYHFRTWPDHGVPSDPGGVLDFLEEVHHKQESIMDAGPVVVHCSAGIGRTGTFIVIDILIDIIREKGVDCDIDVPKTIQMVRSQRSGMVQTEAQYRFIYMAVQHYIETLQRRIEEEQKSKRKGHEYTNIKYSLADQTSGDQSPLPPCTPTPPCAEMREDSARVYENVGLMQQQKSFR

Sequence of Tyrosine-protein phosphatase non-receptor type 13 (Q12923 whole entry): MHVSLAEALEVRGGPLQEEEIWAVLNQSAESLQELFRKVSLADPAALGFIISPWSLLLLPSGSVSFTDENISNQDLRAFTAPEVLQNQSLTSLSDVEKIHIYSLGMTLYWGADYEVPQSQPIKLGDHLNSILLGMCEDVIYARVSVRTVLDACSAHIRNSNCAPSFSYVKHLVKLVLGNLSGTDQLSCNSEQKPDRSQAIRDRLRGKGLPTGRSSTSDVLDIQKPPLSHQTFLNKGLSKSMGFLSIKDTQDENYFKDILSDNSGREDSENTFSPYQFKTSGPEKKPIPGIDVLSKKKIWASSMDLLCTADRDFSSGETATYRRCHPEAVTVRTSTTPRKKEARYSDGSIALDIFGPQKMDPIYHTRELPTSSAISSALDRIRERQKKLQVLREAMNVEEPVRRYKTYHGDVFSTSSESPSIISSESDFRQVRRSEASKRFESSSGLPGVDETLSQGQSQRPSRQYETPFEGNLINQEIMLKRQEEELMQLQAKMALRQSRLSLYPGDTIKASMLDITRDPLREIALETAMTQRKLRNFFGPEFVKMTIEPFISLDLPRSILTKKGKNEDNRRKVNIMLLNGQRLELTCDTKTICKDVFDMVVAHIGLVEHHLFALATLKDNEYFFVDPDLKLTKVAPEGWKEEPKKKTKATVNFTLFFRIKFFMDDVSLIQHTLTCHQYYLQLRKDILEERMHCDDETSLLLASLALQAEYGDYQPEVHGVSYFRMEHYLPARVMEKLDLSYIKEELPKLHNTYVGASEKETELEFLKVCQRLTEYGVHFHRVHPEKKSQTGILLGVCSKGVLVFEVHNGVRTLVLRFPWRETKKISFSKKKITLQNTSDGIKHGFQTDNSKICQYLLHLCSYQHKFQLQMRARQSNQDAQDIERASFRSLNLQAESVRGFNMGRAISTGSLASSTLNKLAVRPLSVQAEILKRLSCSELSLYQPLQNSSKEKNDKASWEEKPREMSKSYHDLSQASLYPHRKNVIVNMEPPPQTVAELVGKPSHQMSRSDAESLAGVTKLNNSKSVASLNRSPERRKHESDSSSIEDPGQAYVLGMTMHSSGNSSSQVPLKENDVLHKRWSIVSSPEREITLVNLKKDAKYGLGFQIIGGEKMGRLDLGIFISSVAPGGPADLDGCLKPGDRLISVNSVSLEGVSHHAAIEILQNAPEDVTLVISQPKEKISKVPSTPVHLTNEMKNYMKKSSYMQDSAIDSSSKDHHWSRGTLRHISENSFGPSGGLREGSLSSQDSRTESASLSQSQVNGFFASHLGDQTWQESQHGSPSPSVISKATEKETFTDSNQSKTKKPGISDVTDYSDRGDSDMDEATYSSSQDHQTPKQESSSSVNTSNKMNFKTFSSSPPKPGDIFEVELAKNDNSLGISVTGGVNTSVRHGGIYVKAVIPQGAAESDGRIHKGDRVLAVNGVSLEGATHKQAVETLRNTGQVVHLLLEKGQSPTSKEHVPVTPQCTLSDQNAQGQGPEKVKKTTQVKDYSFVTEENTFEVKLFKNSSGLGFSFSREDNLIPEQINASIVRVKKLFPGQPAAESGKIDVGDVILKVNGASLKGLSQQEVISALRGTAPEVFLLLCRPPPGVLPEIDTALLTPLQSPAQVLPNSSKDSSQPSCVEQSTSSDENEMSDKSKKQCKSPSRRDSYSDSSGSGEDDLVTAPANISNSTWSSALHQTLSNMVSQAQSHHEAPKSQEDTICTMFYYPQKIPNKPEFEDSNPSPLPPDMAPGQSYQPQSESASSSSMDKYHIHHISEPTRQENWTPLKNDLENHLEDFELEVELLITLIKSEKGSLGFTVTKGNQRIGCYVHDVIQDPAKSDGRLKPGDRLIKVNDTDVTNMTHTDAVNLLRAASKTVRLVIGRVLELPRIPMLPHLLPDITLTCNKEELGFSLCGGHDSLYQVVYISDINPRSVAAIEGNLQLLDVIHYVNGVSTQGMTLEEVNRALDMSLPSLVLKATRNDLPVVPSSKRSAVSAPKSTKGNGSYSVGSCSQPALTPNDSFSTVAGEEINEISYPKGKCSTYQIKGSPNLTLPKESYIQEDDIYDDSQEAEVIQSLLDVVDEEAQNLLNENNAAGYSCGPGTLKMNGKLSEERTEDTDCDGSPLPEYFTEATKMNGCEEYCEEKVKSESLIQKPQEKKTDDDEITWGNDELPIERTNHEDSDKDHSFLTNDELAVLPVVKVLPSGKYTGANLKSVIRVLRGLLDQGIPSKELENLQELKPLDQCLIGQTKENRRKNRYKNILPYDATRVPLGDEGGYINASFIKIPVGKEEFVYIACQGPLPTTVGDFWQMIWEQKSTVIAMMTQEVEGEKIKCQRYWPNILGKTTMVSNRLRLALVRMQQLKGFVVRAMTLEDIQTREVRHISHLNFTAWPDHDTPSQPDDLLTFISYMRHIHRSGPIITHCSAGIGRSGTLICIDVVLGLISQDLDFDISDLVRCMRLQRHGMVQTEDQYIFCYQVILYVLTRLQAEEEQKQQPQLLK

| Compound | IC50 [1] [µM] | IC50 [2] [µM] | IC50 [3] [µM] | IC50 [4] [µM] | IC50 [5] [µM] | IC50 [6] [µM] |
| --- | --- | --- | --- | --- | --- | --- |
| O=C(COc1ccc2cc(C(O)(C(F)(F)F)C(F)(F)F)c(O)cc2c1)NC1c2ccccc2-c2ccccc21 | 9.4 | 5.6 | 13.8 | 6.6 | 7.5 | 6.9 |
| O=C(COc1ccc2cc(C(O)(C(F)(F)F)C(F)(F)F)c(O)cc2c1)Nc1cccc2ccccc12 | 4.7 | > 20 | > 20 | 29.1 | > 20 | > 20 |
| CCCNC(=O)COc1ccc2cc(C(O)(C(F)(F)F)C(F)(F)F)c(O)cc2c1 | > 20 | > 20 | > 20 | > 20 | > 20 | > 20 |
| O=C(COc1ccc2cc(C(O)(C(F)(F)F)C(F)(F)F)c(O)cc2c1)NCc1ccccc1 | > 20 | > 20 | > 20 | > 20 | > 20 | > 20 |
